Experimental data taken from ChEMBL document CHEMBL1131034, “Synthesis and pharmacological characterization of novel 6-fluorochroman derivatives as potential 5-HT1A receptor antagonists” (J Med Chem, 1998).

Legend:
[1] = target: T1, 5-hydroxytryptamine receptor 1A (Homo sapiens) (UniProt P08908); assay: Antagonist activity against CHO cells expressing the human 5-hydroxytryptamine 1A receptor in a forskolin stimulated adenylate cyclase (FSC) assay.; type: functional, cell-based
T1 sequence (whole entry): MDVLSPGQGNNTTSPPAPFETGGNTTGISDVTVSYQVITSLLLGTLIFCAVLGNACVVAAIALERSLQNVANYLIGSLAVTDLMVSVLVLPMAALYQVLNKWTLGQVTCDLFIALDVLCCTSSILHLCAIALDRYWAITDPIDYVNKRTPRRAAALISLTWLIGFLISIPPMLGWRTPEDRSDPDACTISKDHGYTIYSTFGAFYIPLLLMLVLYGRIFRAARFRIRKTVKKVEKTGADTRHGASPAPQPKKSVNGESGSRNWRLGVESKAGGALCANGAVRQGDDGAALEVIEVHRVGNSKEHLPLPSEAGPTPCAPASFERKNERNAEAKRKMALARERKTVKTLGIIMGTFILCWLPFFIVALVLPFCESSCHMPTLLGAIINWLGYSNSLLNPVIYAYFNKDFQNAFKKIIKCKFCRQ

[2] = target: D(2) dopamine receptor (Rattus norvegicus, UniProt P61169); assay: Binding affinity against dopamine receptor D2 on rat striatum using [3H]spiperone as radioligand.; type: tissue-based
Chain of D(2) dopamine receptor (P61169 whole entry): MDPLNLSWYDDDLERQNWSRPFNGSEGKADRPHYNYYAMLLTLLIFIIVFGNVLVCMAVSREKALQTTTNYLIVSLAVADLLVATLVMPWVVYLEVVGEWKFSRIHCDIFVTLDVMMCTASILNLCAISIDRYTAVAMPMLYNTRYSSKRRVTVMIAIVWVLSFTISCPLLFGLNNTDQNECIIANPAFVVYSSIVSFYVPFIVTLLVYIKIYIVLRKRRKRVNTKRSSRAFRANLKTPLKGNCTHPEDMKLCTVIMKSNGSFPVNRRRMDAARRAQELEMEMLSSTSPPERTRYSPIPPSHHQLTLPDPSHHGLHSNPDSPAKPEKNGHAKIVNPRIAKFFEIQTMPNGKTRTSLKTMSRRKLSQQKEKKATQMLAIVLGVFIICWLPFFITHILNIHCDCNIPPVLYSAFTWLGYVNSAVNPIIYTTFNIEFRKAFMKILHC

[3] = target: T2, Adrenergic receptor alpha-1 (Rattus norvegicus, UniProt P15823+P23944+P43140); assay: Binding affinity against alpha-1 adrenergic receptor on rat cortex using [3H]-prazosin as radioligand.; type: tissue-based, Brain
T2 sequence (P15823 whole entry): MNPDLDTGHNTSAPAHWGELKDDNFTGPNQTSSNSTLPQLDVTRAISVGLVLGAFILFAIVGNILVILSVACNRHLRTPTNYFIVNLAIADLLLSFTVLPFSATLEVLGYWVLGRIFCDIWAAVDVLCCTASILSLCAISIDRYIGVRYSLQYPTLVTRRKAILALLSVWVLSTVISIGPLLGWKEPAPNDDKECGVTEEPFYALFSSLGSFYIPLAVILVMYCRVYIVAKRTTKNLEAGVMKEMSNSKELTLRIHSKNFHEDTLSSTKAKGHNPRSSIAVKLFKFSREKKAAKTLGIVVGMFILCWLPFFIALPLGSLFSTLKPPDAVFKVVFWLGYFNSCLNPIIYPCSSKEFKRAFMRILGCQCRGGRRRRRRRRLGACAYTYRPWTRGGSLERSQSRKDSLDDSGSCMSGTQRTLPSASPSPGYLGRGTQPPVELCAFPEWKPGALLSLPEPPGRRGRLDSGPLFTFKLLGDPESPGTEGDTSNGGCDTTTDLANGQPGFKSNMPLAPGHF
T2 sequence (P23944 whole entry): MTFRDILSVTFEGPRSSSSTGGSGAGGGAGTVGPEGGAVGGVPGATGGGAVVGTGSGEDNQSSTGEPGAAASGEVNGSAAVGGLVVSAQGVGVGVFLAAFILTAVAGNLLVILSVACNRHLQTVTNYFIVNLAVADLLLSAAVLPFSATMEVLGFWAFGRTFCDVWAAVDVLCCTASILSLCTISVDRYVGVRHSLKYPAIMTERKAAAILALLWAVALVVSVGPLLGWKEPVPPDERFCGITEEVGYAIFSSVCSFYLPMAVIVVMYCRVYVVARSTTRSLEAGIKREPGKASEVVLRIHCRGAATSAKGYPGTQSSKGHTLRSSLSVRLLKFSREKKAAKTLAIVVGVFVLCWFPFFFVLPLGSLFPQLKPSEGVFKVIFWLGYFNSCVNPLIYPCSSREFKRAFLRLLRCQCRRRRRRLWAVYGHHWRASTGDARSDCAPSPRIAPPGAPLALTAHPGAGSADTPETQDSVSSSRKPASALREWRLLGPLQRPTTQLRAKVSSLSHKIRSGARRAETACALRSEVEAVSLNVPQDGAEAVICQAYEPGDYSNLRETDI
T2 sequence (P43140 whole entry): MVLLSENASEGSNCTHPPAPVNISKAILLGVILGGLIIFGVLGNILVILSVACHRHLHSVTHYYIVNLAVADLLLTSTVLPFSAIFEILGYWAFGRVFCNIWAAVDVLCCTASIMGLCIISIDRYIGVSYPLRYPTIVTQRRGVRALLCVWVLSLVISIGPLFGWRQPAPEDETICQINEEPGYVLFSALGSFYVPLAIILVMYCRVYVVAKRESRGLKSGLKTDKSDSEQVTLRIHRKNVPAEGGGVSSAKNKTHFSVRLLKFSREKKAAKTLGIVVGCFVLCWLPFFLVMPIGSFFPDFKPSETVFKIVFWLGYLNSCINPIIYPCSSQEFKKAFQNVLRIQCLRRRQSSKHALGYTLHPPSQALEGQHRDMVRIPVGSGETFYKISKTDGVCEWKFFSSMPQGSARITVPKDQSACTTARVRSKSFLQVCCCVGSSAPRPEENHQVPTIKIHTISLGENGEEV

[4] = system: Rattus norvegicus; assay: In vivo antagonist activity was measured as forepaw treading(FT) in a behavioral response test in reserpinized rats at 3 mg/kg(sc) dose.; type: functional
In short: (§1)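 Male Wistar rats given reserpine 18 h before use. Test compound or vehicle given 15 min before 8-OH-DPAT (0.25 mg/kg sc). Starting 3 min after agonist, forepaw treading and flat body posture scored every 3 min for 15 min on a ranked intensity scale. Doses expressed as free base. Mean ± SEM; Mann–Whitney U-test against vehicle control.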

[5] = system: Rattus norvegicus; assay: In vivo antagonist activity was measured as flat body posture (FBP) in a behavioral response test in reserpinized rats at 3 mg/kg(sc) dose.; type: functional; in short: as §1
[6] = Binding affinity (Ki) ratio of D2 receptor of rat striatum and 5-HT1A receptor of rat hippocampus.; type: tissue-based
[7] = system: Rattus norvegicus; assay: In vivo antagonist activity was measured as flat body posture (FBP) in a behavioral response test in reserpinized rats at 1 mg/kg(sc) dose.; type: functional; in short: as §1
[8] = target: Serotonin 1a (5-HT1a) receptor/Adrenergic receptor alpha-1 (Rattus norvegicus) (UniProt P15823+P23944+P43140+P19327); assay: Selectivity for 5-HT1A receptor of rat hippocampus and alpha-1 adrenergic receptor of rat cortex.; type: tissue-based
[9] = target: T3, 5-hydroxytryptamine receptor 1A (Rattus norvegicus, UniProt P19327); assay: Binding affinity against 5-hydroxytryptamine 1A receptor on rat hippocampus using [3H]8-OH-DPAT as radioligand.; type: tissue-based
T3 sequence (P19327 whole entry): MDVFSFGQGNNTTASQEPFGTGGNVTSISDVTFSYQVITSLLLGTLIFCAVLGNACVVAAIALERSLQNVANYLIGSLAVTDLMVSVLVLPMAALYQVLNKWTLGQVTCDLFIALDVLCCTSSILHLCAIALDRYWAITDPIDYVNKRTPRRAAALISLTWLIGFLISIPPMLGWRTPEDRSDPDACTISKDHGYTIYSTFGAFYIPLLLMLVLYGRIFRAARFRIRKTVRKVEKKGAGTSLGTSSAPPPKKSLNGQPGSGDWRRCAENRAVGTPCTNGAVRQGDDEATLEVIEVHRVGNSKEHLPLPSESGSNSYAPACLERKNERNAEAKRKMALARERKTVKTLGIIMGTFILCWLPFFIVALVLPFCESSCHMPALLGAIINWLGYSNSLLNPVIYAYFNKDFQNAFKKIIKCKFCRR

[10] = system: Rattus norvegicus; assay: In vivo antagonist activity was measured as forepaw treading(FT) in a behavioral response test in reserpinized rats upon subcutaneous administration; type: functional; in short: as §1
[11] = system: Rattus norvegicus; assay: In vivo antagonist activity was measured as flat body posture (FBP) in a behavioral response test in reserpinized rats upon subcutaneous administration; type: functional; in short: as §1
[12] = system: Rattus norvegicus; assay: In vivo antagonist activity was measured as forepaw treading(FT) in a behavioral response test in reserpinized rats at 1 mg/kg(sc) dose.; type: functional; in short: as §1
[13] = system: Rattus norvegicus; assay: in vivo antagonist activity was measured as flat body posture (FBP) in a behavioral response test in reserpinized rats at 3 mg/kg(sc) dose; type: functional
In short: (§2)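 Male Wistar rats given reserpine 18 h beforehand. Test compound or vehicle given sc; 15 min later 8-OH-DPAT 0.25 mg/kg sc. Forepaw treading and flat body posture scored on a ranked intensity scale every 3 min for 15 min, starting 3 min after 8-OH-DPAT. Doses as free base; mean ± SEM, Mann–Whitney U-test against vehicle controls.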

[14] = system: Rattus norvegicus; assay: in vivo antagonist activity was measured as forepaw treading(FT) in a behavioral response test in reserpinized rats at 1 mg/kg(sc) dose; type: functional; in short: as §2
[15] = system: Rattus norvegicus; assay: in vivo antagonist activity was measured as forepaw treading(FT) in a behavioral response test in reserpinized rats upon subcutaneous administration; type: functional; in short: as §2
[16] = system: Rattus norvegicus; assay: in vivo antagonist activity was measured as forepaw treading(FT) in a behavioral response test in reserpinized rats at 3 mg/kg(sc) dose; type: functional; in short: as §2
[17] = system: Rattus norvegicus; assay: in vivo antagonist activity was measured as flat body posture (FBP) in a behavioral response test in reserpinized rats at 1 mg/kg(sc) dose; type: functional; in short: as §2
[18] = system: Rattus norvegicus; assay: in vivo antagonist activity was measured as flat body posture (FBP) in a behavioral response test in reserpinized rats upon subcutaneous administration; type: functional; in short: as §2

| SMILES | FSC recovery [1] [%] | Ki [2] [nM] | Ki [3] [nM] | Ratio [6] | Selectivity [8] | Ki [9] [nM] | Behavior score [4] | Behavior score [5] | Behavior score [7] | Behavior score [10] | Behavior score [11] | Behavior score [12] | Behavior score [13] | Behavior score [14] | Behavior score [15] | Behavior score [16] | Behavior score [17] | Behavior score [18] |
| --- | --- | --- | --- | --- | --- | --- | --- | --- | --- | --- | --- | --- | --- | --- | --- | --- | --- | --- |
| COc1ccc(CCCCNCCOc2cc(F)cc3c2OCCC3)cc1 | 121 |  |  | 1.2 | 12 |  | 0.5 | 3 | 3.8 | 8.8 | 11.5 | 1.8 |  |  |  |  |  |  |
| CCCN(CCC)[C@H]1CCc2c(F)ccc(O)c2C1 |  |  |  |  | 130 |  |  |  |  |  |  |  | 1.8 | 1.3 | 9.9 | 0.5 | 3.5 | 12.6 |
| COc1ccc(CCCCNCCOc2cc(F)cc3c2OCCC3=O)cc1 | 59 | 62.3 | 203 | 20 | 66 | 3.07 | 1.3 | 2.3 | 6 | 10.2 | 11.3 | 3.8 |  |  |  |  |  |  |
| O=C1CCOc2c(OCCNCCCCc3ccc4c(c3)OCCO4)cc(F)cc21 | 65 | 25.1 | 303 | 9.7 | 120 | 2.6 | 5.8 | 8.5 |  | 7.7 | 11 |  |  |  |  |  |  |  |

Continued by falling Ki [2], values first:

| FSC recovery [1] [%] | Ki [2] [nM] | Ki [3] [nM] | Ratio [6] | Selectivity [8] | Ki [9] [nM] | SMILES | Behavior score [4] | Behavior score [5] | Behavior score [7] | Behavior score [10] | Behavior score [11] | Behavior score [12] | Behavior score [13] | Behavior score [14] | Behavior score [15] | Behavior score [16] | Behavior score [17] | Behavior score [18] |
| --- | --- | --- | --- | --- | --- | --- | --- | --- | --- | --- | --- | --- | --- | --- | --- | --- | --- | --- |
| 68 | 49.6 | 169 | 12 | 40 | 4.19 | O=C1CCOc2c(OCCNCCCCc3ccc4c(c3)CCO4)cc(F)cc21 | 1.2 | 3.8 | 6.8 | 10.1 | 12.3 | 4 |  |  |  |  |  |  |
| 55 | 42.1 | 209 | 16 | 78 | 2.67 | O=C1CCOc2c(OCCNCCCCc3ccc4c(c3)OCO4)cc(F)cc21 | 1.5 | 3 | 5.3 | 7.8 | 9.7 | 3 |  |  |  |  |  |  |
| 37 | 34.6 | 574 | 1.2 | 20 | 28.3 | CN(C)c1ccc(CCCCNCCOc2cc(F)cc3c2OCCC3=O)cc1 |  |  |  |  |  |  |  |  |  |  |  |  |
|  | 0.724 | 10.4 |  |  | 0.716 | COc1ccc(CCCCNCCOc2cc(F)cc3c2OCCC3O)cc1 (stereo in doubt; 34) | 1.8 | 4 | 6.8 | 8.6 | 12.4 | 3.3 |  |  |  |  |  |  |
| 109 | 0.288 | 8.31 | 1.8 | 52 | 0.159 | COc1ccc(CCCCNCCOc2cc(F)cc3c2OCC=C3)cc1 | 0 | 2.8 | 3.7 | 11.8 | 11.8 | 1.3 |  |  |  |  |  |  |
